The text below walks through data of ChEMBL document CHEMBL4190330, “Discovery of Potent and Selective A2A Antagonists with Efficacy in Animal Models of Parkinson's Disease and Depression” (ACS Med Chem Lett, 2017).

A short description of data set [1]: Solubility of the compound at pH 4. Type of data set: physicochemical. The note with it: buffer.
The target in the next data set is hERG (Homo sapiens, UniProt Q12809). As to the kind of experiment: Inhibition of human ERG at 10 uM relative to control.
Chain of hERG (Q12809 whole entry): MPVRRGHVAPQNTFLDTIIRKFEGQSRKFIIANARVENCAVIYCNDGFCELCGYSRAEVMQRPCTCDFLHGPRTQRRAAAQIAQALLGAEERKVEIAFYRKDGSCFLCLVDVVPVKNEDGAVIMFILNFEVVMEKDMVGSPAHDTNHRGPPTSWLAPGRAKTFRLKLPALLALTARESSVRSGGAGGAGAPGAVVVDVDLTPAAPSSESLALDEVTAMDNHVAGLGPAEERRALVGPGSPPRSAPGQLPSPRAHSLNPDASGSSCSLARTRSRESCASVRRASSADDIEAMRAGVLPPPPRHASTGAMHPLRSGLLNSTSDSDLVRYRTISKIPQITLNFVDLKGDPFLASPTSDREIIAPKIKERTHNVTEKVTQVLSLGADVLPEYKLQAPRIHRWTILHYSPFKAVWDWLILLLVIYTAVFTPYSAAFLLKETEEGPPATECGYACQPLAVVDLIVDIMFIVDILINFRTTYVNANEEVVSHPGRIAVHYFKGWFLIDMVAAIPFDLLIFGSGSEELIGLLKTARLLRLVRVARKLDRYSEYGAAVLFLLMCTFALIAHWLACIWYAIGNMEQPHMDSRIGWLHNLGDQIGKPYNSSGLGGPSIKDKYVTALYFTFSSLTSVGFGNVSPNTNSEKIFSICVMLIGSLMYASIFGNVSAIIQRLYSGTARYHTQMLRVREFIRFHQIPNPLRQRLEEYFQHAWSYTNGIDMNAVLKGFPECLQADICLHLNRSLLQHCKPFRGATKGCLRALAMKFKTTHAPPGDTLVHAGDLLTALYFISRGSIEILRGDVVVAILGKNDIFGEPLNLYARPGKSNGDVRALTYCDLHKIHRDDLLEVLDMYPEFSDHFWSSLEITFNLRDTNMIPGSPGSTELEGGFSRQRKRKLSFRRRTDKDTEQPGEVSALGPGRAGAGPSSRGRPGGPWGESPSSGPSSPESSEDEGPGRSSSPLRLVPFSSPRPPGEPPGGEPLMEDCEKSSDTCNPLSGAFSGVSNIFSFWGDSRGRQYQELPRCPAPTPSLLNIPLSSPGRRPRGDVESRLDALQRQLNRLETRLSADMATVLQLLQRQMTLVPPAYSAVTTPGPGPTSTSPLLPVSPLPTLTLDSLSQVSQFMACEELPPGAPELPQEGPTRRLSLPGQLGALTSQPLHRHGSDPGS
A short description of data set [2]: Solubility of the compound at pH 7.4. Type of data set: physicochemical. The note with it: buffer.
The species named for a further data set is Homo sapiens. The data set can be described thus: Selectivity ratio of Ki for displacement of [3H]-MRS-1754 from human A2B receptor expressed in HEK293 cell membranes to Ki for displacement of [3H]ZM241385 from human A2A receptor expressed in HEK293 cell membranes. The essentials: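 Radioligand binding used membranes from HEK-293 cells overexpressing each human adenosine receptor isoform. Points were run in triplicate, and 8-concentration IC50 curves were plotted to give Ki. The selectivity value is the Ki at the off-target isoform divided by the Ki at hA2A.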

The nature of data set [3]: Terminal half-life in Wistar rat at 3 mg/kg, iv by LC-MS/MS analysis. The note with it: in vivo, read-out: beta t1/2 (converted). Type of data set: ADME, organism-based. The essentials:
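Male Wistar rats, n = 4; iv dose 3 mg/kg in 10% NMP, 10% Cremophor EL, acetate buffer pH 4.2 q.s.; values are means.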

The nature of data set [4]: Solubility of the compound at pH 2. It is filed as physicochemical. The note with it: buffer.
A short description of data set [5]: Metabolic stability in rat liver microsomes assessed as metabolic rate. Type of data set: ADME, microsome. Put shortly:
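Liver microsomes (mouse, rat, dog, human) at 0.125 mg/mL protein; metabolic rate expressed as nmol/min/mg.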

Data set [6] has as its target Adenosine receptor A2a (Homo sapiens, UniProt P29274). The data set can be described thus: Antagonist activity at human A2A receptor expressed in HEK293 cell membranes assessed as reduction in CGS-21680-induced cAMP level pretreated for 15 mins followed by CGS-21680 addition measured after 30 mins by HTRF assay. Type of data set: functional, cell-based. The essentials:
(§1)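 HTRF-based cAMP functional assay; each compound tested at 12 concentrations, every point in triplicate; Ki given as mean of two independent experiments (n=2).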

The nature of data set [7]: Ratio of AUC (0 to 4 hrs) in Wistar rat brain to plasma at 3 mg/kg, iv by LC-MS/MS analysis. Type of data set: ADME, organism-based. The conditions noted are these: read-out: Ratio AUC.
Data set [8] has as its target T1, Adenosine receptor A3 (Homo sapiens) (UniProt P0DMS8).
T1 sequence (whole entry): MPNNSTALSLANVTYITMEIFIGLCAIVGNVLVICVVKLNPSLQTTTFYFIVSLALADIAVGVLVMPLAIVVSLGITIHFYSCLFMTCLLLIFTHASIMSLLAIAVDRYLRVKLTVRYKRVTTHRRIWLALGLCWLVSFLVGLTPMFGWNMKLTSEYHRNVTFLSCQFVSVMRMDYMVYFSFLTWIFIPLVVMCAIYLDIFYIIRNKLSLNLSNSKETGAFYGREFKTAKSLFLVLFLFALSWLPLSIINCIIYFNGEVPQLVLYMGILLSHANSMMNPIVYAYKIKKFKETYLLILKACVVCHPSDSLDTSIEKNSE
The data set can be described thus: Displacement of [3H]-HEMADO from human A3 receptor expressed in HEK293 cell membranes at 10 uM after 90 mins radioligand binding assay. Put shortly: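 Membranes from HEK-293 cells overexpressing human A3 receptor; points in triplicate; highest concentration tested 10 µM.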

Data set [9] is described as follows: AUC (0 to t) in Wistar rat at 10 mg/kg, po administered via gavage by LC-MS/MS analysis. It is filed as ADME, organism-based. The note with it: in vivo.
The next data set addresses Cytochrome P450 3A4 (Homo sapiens, UniProt P08684). As to the kind of experiment: Inhibition of CYP3A4 (unknown origin). It is filed as ADME.
The next data set has as its target T2, Cytochrome P450 1A2 (Homo sapiens, UniProt P05177).
T2 sequence (P05177 whole entry): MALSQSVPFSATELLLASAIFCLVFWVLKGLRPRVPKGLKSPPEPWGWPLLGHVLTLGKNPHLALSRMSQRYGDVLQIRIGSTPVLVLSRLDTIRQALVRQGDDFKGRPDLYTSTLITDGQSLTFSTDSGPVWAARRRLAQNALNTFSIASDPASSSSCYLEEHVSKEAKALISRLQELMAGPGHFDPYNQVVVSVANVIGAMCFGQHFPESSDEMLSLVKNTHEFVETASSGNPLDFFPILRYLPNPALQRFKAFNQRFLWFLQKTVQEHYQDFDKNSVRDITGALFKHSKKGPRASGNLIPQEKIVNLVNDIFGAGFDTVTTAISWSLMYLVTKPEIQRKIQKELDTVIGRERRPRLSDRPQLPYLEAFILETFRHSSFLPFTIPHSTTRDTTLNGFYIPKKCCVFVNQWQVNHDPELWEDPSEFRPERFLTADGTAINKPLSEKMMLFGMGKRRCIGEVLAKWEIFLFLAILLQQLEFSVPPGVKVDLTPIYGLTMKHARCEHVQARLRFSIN
The data set can be described thus: Inhibition of CYP1A2 (unknown origin). Type of data set: ADME.

A short description of data set [10]: Oral bioavailability in Wistar rat at 10 mg/kg administered via gavage by LC-MS/MS analysis. Type of data set: ADME, organism-based. The conditions noted are these: in vivo. Put shortly:
(§2)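 Male Wistar rats, n = 4; oral dose 10 mg/kg as suspension in 1% Tween 80 with 0.5% w/v NaCMC; values are means.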

A short description of data set [11]: Cmax in Wistar rat at 10 mg/kg, po administered via gavage by LC-MS/MS analysis. It is filed as ADME, organism-based. The arrangement: dose 10 mg/kg, route oral. The conditions noted are these: in vivo. Put shortly:
as §2

A short description of data set [12]: Tmax in Wistar rat at 10 mg/kg, po administered via gavage by LC-MS/MS analysis. Type of data set: ADME, organism-based. The note with it: in vivo. Put shortly: as §2
The subject of the next data set is Mus musculus. The data set can be described thus: Antidepressant-like activity in po dosed mouse assessed as reduction in immobility time treated 1 hr prior to testing measured for 6 mins by tail suspension test.
The target of data set [13] is Adenosine receptor A2a (Rattus norvegicus, UniProt P30543). The data set can be described thus: Antagonist activity at rat A2A receptor assessed as reduction in CGS-21680-induced cAMP level pretreated for 15 mins followed by CGS-21680 addition measured after 30 mins by HTRF assay. It is filed as functional. Put shortly: as §1
Chain of Adenosine receptor A2a (Rattus norvegicus, UniProt P30543) (P30543 whole entry): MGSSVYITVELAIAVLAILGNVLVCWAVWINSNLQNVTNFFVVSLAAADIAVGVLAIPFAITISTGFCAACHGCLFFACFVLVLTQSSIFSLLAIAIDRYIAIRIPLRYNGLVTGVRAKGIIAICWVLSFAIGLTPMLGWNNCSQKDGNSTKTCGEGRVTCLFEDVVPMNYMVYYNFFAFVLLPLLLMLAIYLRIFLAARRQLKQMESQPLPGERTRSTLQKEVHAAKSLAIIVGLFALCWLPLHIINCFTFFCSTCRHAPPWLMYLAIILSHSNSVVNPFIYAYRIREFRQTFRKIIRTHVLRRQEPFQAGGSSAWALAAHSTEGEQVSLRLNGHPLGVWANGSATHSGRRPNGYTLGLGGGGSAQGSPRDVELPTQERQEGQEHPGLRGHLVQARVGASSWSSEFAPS
The next data set has as its target T3, Adenosine receptor A2b (Homo sapiens, UniProt P29275).
T3 sequence (P29275 whole entry): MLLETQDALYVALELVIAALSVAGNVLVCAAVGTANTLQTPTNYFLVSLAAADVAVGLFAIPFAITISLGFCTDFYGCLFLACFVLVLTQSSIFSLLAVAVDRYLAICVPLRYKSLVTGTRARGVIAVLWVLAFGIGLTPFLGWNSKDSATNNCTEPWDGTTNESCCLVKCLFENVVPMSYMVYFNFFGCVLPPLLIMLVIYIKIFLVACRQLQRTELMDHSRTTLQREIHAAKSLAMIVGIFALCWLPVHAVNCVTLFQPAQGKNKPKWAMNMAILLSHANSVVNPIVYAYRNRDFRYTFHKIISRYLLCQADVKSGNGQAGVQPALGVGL
As to the kind of experiment: Displacement of [3H]-MRS-1754 from human A2B receptor expressed in HEK293 cell membranes after 90 mins radioligand binding assay. Put shortly: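 Membranes from HEK-293 cells overexpressing the relevant human adenosine receptor subtype; all points in triplicate; Ki derived from 8-concentration IC50 curves.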

Data set [14] is described as follows: Permeability across apical to basolateral side in human Caco2 cells. It is filed as ADME, cell-based. The conditions noted are these: caco-2.
In a further data set the target is Cytochrome P450 2C19 (Homo sapiens, UniProt P33261). The data set can be described thus: Inhibition of CYP2C19 (unknown origin). It is filed as ADME.
Chain of Cytochrome P450 2C19 (P33261 whole entry): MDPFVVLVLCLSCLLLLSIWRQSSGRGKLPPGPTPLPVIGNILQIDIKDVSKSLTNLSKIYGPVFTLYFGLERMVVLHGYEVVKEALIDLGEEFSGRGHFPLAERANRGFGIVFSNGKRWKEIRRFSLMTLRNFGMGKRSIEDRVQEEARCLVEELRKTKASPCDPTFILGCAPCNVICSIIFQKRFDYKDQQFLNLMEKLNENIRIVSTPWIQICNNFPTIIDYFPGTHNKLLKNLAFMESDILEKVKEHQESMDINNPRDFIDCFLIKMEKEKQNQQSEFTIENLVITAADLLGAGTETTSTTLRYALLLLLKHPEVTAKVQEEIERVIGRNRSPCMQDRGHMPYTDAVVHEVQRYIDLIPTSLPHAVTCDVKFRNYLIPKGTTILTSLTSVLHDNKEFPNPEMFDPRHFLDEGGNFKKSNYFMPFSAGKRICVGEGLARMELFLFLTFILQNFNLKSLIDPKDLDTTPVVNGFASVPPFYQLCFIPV
Another data set addresses Cytochrome P450 2D6 (Homo sapiens, UniProt P10635). As to the kind of experiment: Inhibition of CYP2D6 (unknown origin). It is filed as ADME.

≈ marks a conversion by molar mass, not a printed value. Calls of active or inactive are those of the source. The calls are words filed in the database; no cut-off is given here. Where only a bound is given, the exact number is not on record here.

Chain of Cytochrome P450 3A4 (P08684 whole entry): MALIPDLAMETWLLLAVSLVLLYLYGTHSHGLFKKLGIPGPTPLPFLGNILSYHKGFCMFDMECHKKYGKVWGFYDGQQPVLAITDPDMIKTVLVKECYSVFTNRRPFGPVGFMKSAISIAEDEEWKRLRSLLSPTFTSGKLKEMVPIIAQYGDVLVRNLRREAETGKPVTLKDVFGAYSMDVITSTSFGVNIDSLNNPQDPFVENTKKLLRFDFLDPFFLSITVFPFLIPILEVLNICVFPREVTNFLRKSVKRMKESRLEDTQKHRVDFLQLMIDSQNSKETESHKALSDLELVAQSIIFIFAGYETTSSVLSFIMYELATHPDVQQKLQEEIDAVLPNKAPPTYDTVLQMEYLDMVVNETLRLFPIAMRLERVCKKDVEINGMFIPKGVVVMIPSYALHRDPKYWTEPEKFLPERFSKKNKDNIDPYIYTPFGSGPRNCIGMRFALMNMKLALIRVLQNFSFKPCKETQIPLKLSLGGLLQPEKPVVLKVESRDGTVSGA
Chain of Adenosine receptor A2a (Homo sapiens, UniProt P29274) (P29274 whole entry): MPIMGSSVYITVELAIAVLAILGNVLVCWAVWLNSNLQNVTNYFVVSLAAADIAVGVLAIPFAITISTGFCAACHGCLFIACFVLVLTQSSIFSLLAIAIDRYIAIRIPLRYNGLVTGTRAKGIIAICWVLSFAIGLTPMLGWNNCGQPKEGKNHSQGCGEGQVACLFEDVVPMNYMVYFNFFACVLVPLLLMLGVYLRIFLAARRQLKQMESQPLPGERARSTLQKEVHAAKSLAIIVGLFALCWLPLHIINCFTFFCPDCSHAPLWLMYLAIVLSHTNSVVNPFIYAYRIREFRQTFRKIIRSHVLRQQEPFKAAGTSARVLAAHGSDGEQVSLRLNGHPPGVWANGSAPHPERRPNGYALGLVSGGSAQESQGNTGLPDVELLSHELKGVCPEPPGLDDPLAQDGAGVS
Chain of Cytochrome P450 2D6 (P10635 whole entry): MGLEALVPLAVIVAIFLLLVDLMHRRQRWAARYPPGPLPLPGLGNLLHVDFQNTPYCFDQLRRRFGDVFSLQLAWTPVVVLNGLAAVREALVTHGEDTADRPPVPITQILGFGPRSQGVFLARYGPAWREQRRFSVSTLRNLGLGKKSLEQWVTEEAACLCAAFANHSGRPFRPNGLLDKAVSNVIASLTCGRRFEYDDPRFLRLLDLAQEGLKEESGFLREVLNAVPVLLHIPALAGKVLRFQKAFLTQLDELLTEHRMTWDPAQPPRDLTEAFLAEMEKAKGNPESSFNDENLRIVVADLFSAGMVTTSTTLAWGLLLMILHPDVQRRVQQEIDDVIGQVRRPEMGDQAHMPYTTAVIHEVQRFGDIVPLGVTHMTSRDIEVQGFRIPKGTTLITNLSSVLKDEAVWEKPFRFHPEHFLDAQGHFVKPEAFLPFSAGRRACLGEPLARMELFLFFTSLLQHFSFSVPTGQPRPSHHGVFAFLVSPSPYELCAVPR

Turning to `COCCOc1ccc(N2CCN(CCn3c(=O)n(C)c4c3nc(N)n3nc(-c5nccs5)nc43)CC2)cc1F`, the solubility in data set [1] was 486 µM (≈ 276 µg/mL); in data set [2], 17 µM (≈ 9.67 µg/mL); in data set [4], more than 2000 µM. The same compound yielded an inhibition at 10 µM on hERG of 38%. The Ratio Ki in the data set listed under Homo sapiens is more than 3000. Further, in data set [3], the half-life was 60 min. In addition, the Drug metabolism in [5] worked out at 0 nmol/min/mg. Moreover, the Ki was 0.0004 µM on Adenosine receptor A2a [6], 0.00044 to 0.0044 µM on Adenosine receptor A2a [13] and 5 µM at Adenosine receptor A2b. Besides, in data set [7], the Kp was found to be 0.38. Besides, the inhibition result in data set [8] was “inactive”. The AUC(0-t) in data set [9] was 2.2 µM·h. Besides, the concentration for half-maximal inhibition (IC50) at Cytochrome P450 3A4, on Cytochrome P450 1A2, on Cytochrome P450 2C19 and at Cytochrome P450 2D6 was more than 10 µM in each case. The bioavailability in data set [10] stood at 32%. In data set [11], this compound showed a Cmax of 600 nM. In addition, in data set [12], the Tmax is 48 min. For the same compound, the ED50 in the data set on Mus musculus was 0.7 mg/kg. Also, the permeability result in data set [14] is on record as “Permeable”.
